Test results from ChEMBL document CHEMBL1124442, “Potential antitumor agents. 58. Synthesis and structure-activity relationships of substituted xanthenone-4-acetic acids active against the colon 38 tumor in vivo” (1989).
Activity calls are given as the source filed them.

How the values were obtained:
[1] = Ability of compound (65 mg/kg, q4dx3) to inhibit growth of Sc colon 38 tumor cells in mice; format: functional, Mus musculus
Method in brief: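 Subcutaneously implanted colon 38 fragments were grown to 4–8 mm diameter. Mice with palpable tumors were randomized in groups of five and dosed ip with drug in aqueous solution; q4d×3 means three equal doses 4 days apart. Major and minor tumor axes were measured twice weekly from the start of treatment. Volume was calculated as 0.52x²y, and growth delay in days was derived against untreated controls.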

P388 [2] = test: Inhibition of 10e6 P388 leukemic cells in mice, intraperitoneal administration; format: functional, Mus musculus
Method in brief: (§1)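 10⁶ P388 leukemia cells injected intraperitoneally. Drug given intraperitoneally as the sodium salt in 0.2 mL water on days 1, 5 and 9; optimal dose is in mg/kg per day. ILS is the mean percent increase in lifespan over untreated tumor-bearing controls, with ≥20% considered significant. NA means no activity at any dose up to toxic levels.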

P388 [3] = test: The average percentage increase in the lifespan of P388 leukemic mice, when compound was administered intraperitoneally; format: functional, Mus musculus
Method in brief: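 Mice received 10⁶ P388 leukemia cells ip. Drug was given ip as the sodium salt in 0.2 mL water on days 1, 5 and 9, with doses in mg/kg/day up to toxic levels. ILS is the average percentage increase in lifespan over untreated tumor-bearing controls, and values of ≥20% were taken as significant.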

[4] = Activity against colon adenocarcinoma C38 tumor in mice, after intraperitoneal administration at optimal dose; format: functional, Mus musculus
Method in brief: (§2)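 Colon 38 fragments implanted subcutaneously and grown to 4–8 mm diameter. Single intraperitoneal dose of the sodium salt in 0.2 mL water, escalated at 1.5-fold intervals up to 750 mg/kg or the toxic limit, with at least three mice per dose. Optimal dose is the highest dose with no acute deaths within 24 h. Tumors excised at 24 h, fixed in formalin and stained with H&E. Sections scored against controls: + = 50–90% hemorrhagic necrosis, ++ = >90%.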

[5] = Inhibition of colon adenocarcinoma C38 tumor growth in mice, intraperitoneal administration; format: functional, Mus musculus; method in brief: as §2
[6] = Ability of compound (100 mg/kg, single dose) to inhibit growth of Sc colon 38 tumor cells in mice; format: functional, Mus musculus
Method in brief: (§3)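 Mice carrying palpable subcutaneous colon 38 tumors, randomized in groups of five. Drug given intraperitoneally in aqueous solution, either as a single dose or as two equal doses 7 days apart. Major and minor tumor axes measured twice weekly from the start of treatment. Volume taken as 0.52x²y. Growth delay in days is relative to untreated controls.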

P388 [7] = test: The average percentage increase in the lifespan of P388 leukemic mice, when compound was administered intraperitoneally; NA is Not Active.; format: functional, cell-based; details: Mus musculus; method in brief: as §1
[8] = Activity against colon adenocarcinoma C38 tumor in mice, after intraperitoneal administration at optimal dose and value ranges from 50 -90 %; format: functional, Mus musculus; method in brief: as §2
P388 [9] = test: The average percentage increase in the lifespan of P388 leukemic mice, when compound was administered intraperitoneally; NA means not active.; format: functional, cell-based; details: Mus musculus; method in brief: as §1
P388 [10] = test: The average percentage increase in the lifespan of P388 leukemic mice, when compound was administered intraperitoneally; NA means not active; format: functional, cell-based; details: Mus musculus; method in brief: as §1
[11] = Ability of compound (220 mg/kg, q7dx2) to inhibit growth of Sc colon 38 tumor cells in mice; format: functional, Mus musculus; method in brief: as §3
[12] = Ability of compound (330 mg/kg, single dose) to inhibit growth of Sc colon 38 tumor cells in mice; format: functional, Mus musculus; method in brief: as §3
[13] = Ability of compound (45 mg/kg, q7dx2) to inhibit growth of Sc colon 38 tumor cells in mice; format: functional, Mus musculus; method in brief: as §3
P388 [14] = test: The average percentage increase in the lifespan of P388 leukemic mice, when compound was administered intraperitoneally; NA is Not active; format: functional, cell-based; details: Mus musculus; method in brief: as §1
[15] = Activity against colon adenocarcinoma C38 tumor in mice, after intraperitoneal administration at optimal dose.; format: functional, Mus musculus; method in brief: as §2
P388 [16] = test: Optimal dose that inhibits growth of 10e6 P388 leukemic cells in mice, after intraperitoneal administration of the compound; format: functional, Mus musculus; method in brief: as §1

Row | Compound | Optimal dose (P388 [2]) | Activity [4] | Optimal dose [5] | ILS (P388 [7]) | Activity [8] | other results
1 | O=c1[nH]cc(F)c(=O)[nH]1 [FLUOROURACIL] |  |  |  |  |  | Growth delay [1]: 12.5 days
2 | O=C(O)Cc1cccc2c(=O)c3cccc(Cl)c3oc12 | 65 mg/kg | >90% | 150 mg/kg |  |  | ILS (P388 [3]): 34%; Growth delay [6]: 5.2 days
3 | O=C(O)Cc1cccc2c(=O)c3ccc(O)cc3oc12 | 225 mg/kg |  | 750 mg/kg | No activity | 50% | 
4 | O=C(O)Cc1cccc2oc3ccccc3c(=O)c12 | 500 mg/kg | <50% | 500 mg/kg | No activity |  | 
5 | Cc1ccc2c(=O)c3cccc(CC(=O)O)c3oc2c1 | 100 mg/kg |  | 220 mg/kg |  | 50% | ILS (P388 [3]): 24%
6 | O=C(O)Cc1cccc2c(=O)c3ccc(Cl)cc3oc12 | 65 mg/kg |  | 150 mg/kg | No activity | 50% | 
7 | O=C(O)Cc1cccc2c(=O)c3cccc(O)c3oc12 | 150 mg/kg | <50% | 750 mg/kg |  |  | ILS (P388 [9]): No activity
8 | O=C(O)Cc1cc(O)cc2c(=O)c3ccccc3oc12 |  | <50% | 750 mg/kg |  |  | 
9 | Cc1cc(CC(=O)O)c2oc3ccccc3c(=O)c2c1 | 330 mg/kg |  | 500 mg/kg | No activity | 50% | 
10 | O=C(O)Cc1cccc2c(=O)c3ccccc3oc12 | 150 mg/kg | >90% | 220 mg/kg |  |  | ILS (P388 [10]): inactive; Growth delay [11]: 11 days
11 | COc1ccc(CC(=O)O)c2oc3ccccc3c(=O)c12 |  | <50% | 500 mg/kg |  |  | 
12 | O=C(O)Cc1cccc2c(=O)cc(-c3ccccc3)oc12 [MITOFLAXONE] | 150 mg/kg | >90% | 330 mg/kg | No activity |  | Growth delay [12]: 17 days
13 | COc1ccc2c(=O)c3ccccc3oc2c1CC(=O)O | 220 mg/kg | <50% | 220 mg/kg | No activity |  | 
14 | O=C(O)Cc1cccc2c(=O)c3cc(O)ccc3oc12 |  | <50% | 750 mg/kg |  |  | 
15 | O=C(O)Cc1cccc2c(=O)c3c(Cl)cccc3oc12 | 330 mg/kg |  | 750 mg/kg | No activity | 50% | 
16 | COc1ccc2oc3c(CC(=O)O)cccc3c(=O)c2c1 | 150 mg/kg |  | 500 mg/kg | No activity | 50% | 
17 | Cc1ccc2oc3c(CC(=O)O)cccc3c(=O)c2c1 | 500 mg/kg |  | 500 mg/kg | No activity | 50% | 

Row | Compound | Optimal dose (P388 [2]) | Activity [4] | Optimal dose [5] | ILS (P388 [7]) | Activity [8] | other results
18 | Cc1cccc2oc3c(CC(=O)O)cccc3c(=O)c12 | 150 mg/kg | <50% | 330 mg/kg | No activity |  | 
19 | Cc1cccc2c(=O)c3cccc(CC(=O)O)c3oc12 | 30 mg/kg | >90% | 45 mg/kg |  |  | ILS (P388 [3]): 27%; Growth delay [13]: 13 days
20 | O=C(O)Cc1cccc2c(=O)c3cc([N+](=O)[O-])ccc3oc12 | 225 mg/kg | <50% | 500 mg/kg |  |  | ILS (P388 [14]): inactive
21 | O=C(O)Cc1c(O)ccc2c(=O)c3ccccc3oc12 | 500 mg/kg | <50% | 500 mg/kg | No activity |  | 
22 | O=C(O)Cc1cccc2c(=O)c3cc(Cl)ccc3oc12 | 150 mg/kg |  | 500 mg/kg | No activity | 50% | 
23 | O=C(O)Cc1cccc2c(=O)c3cccc([N+](=O)[O-])c3oc12 | 150 mg/kg |  | 220 mg/kg |  |  | ILS (P388 [14]): inactive
24 | O=C(O)Cc1cc(Cl)cc2c(=O)c3ccccc3oc12 | 150 mg/kg |  | 330 mg/kg | No activity | 50% | 
25 | O=C(O)Cc1ccc(Cl)c2c(=O)c3ccccc3oc12 | 220 mg/kg | >90% | 330 mg/kg | No activity |  | 
26 | COc1ccc2c(=O)c3cccc(CC(=O)O)c3oc2c1 | 65 mg/kg |  | 150 mg/kg |  | 50% | ILS (P388 [3]): 28%; Growth delay [6]: 0 days
27 | O=C(O)Cc1ccc(O)c2c(=O)c3ccccc3oc12 |  | <50% | 750 mg/kg |  |  | 
28 | COc1cc(CC(=O)O)c2oc3ccccc3c(=O)c2c1 | 225 mg/kg |  | 750 mg/kg | No activity | 50% | 
29 | O=C(O)Cc1c(Cl)ccc2c(=O)c3ccccc3oc12 | 150 mg/kg |  | 500 mg/kg | No activity |  | Activity [15]: >90%
30 | Cc1ccc2c(=O)c3ccccc3oc2c1CC(=O)O | 100 mg/kg |  | 150 mg/kg |  | 50% | ILS (P388 [3]): 26%
31 | COc1cccc2oc3c(CC(=O)O)cccc3c(=O)c12 | 330 mg/kg | <50% | 750 mg/kg | No activity |  | 
32 | Cc1ccc(CC(=O)O)c2oc3ccccc3c(=O)c12 |  |  | 150 mg/kg | No activity | 50% | Optimal dose (P388 [16]): 100 mg/kg
33 | COc1cccc2c(=O)c3cccc(CC(=O)O)c3oc12 | 150 mg/kg |  | 150 mg/kg |  | 50% | ILS (P388 [3]): 42%
34 | O=C(O)Cc1ccc2c(=O)c3ccccc3oc2c1 | 225 mg/kg | <50% | 500 mg/kg | No activity |  | 
